Activity calls are given as the source filed them. The rule behind the calls is not given here.
Columns and labels:
SMMC-7721 [1] = assay: Induction of endoplasmic reticulum vacuolation in human SMMC7721 cells assessed as vacuole derivatization by expansion and swelling of rough ER with vacuoles wrapped in monolayer membranes with loss of ER structure integrity at 5 uM incubated for 48 hrs by transmission electron microscopy; format: functional, cell-based
Summary of the method: (§1)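 SMMC-7721 cells incubated 48 h at 5 μM, alongside untreated control cells, then imaged by transmission electron microscopy. ER, mitochondria, Golgi, nucleus, membrane and autophagosomes/apoptotic bodies were inspected.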

HepG2 [2] = assay: Induction of cell vacuole formation in human HepG2 cells at 5 uM incubated for 24 hrs by phase contrast microscopy; format: functional, cell-based
CNE [3] = assay: Antiproliferative activity against human CNE1 cells assessed as reduction in cell viability incubated for 48 hrs by CCK-8 assay; format: functional, cell-based
SMMC-7721 [4] = assay: Induction of cell morphological changes in human SMMC7721 cells assessed as appearance of concentrated nucleus at 5 uM incubated for 48 hrs by transmission electron microscopy; format: functional, cell-based; summary of the method: as §1
SMMC-7721 [5] = assay: Induction of cell morphological changes in human SMMC7721 cells assessed as formation of apoptotic bodies at 5 uM incubated for 48 hrs by transmission electron microscopy; format: functional, cell-based; summary of the method: as §1
SMMC-7721 [6] = assay: Antiproliferative activity against human SMMC7721 assessed as reduction in cell viability incubated for 48 hrs by CCK-8 assay; format: functional, cell-based; conditions: SMMC-7721, 48 h
SMMC-7721 [7] = assay: Induction of cell morphological changes in human SMMC7721 cells assessed as change in cell membrane structure at 5 uM incubated for 48 hrs by transmission electron microscopy; format: functional, cell-based; summary of the method: as §1
SMMC-7721 [8] = assay: Induction of endoplasmic reticulum vacuolation in human SMMC7721 cells assessed as increase in vacuole formation and entire ER cytoplasm occupied with vacuole with loss of cell contents at 3 to 5 uM incubated for 48 hrs by ER-tracker red and Hoechst 33342 staining based laser scanning confocal microscopy; format: functional
SMMC-7721 [9] = assay: Induction of cell morphological changes in human SMMC7721 cells assessed as appearance of ridges in mitochondria at 5 uM incubated for 48 hrs by transmission electron microscopy; format: functional, cell-based; summary of the method: as §1
CNE-2 [10] = assay: Induction of cell vacuole formation in human CNE2 cells at 5 uM incubated for 24 hrs by phase contrast microscopy; format: functional, cell-based
SMMC-7721 [11] = assay: Increase in LC3-II/LC3-I expression ratio in human SMMC7721 cells at 3 uM incubated for 12 to 48 hrs by Western blot analysis; format: functional, cell-based
SMMC-7721 [12] = assay: Antiproliferative activity against human SMMC7721 cells assessed as decrease in cell viability incubated for 48 hrs by CCK-8 assay; format: functional, cell-based
Summary of the method: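 SMMC-7721 cells exposed 48 h to 3, 5 or 10 μM, then viability read by CCK-8 assay.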

SMMC-7721 [13] = assay: Induction of cell morphological changes in human SMMC7721 cells assessed as nuclear chromatin pyknosis at 3 to 10 uM incubated for 48 hrs by H and E staining based light microscopy; format: functional
Summary of the method: (§2)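 Haematoxylin-eosin staining of SMMC-7721 cells after 48 h treatment, examined by light microscopy.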

SMMC-7721 [14] = assay: Induction of cell morphological changes in human SMMC7721 cells assessed as swelling of mitochondria at 5 uM incubated for 48 hrs by transmission electron microscopy; format: functional, cell-based; summary of the method: as §1
SMMC-7721 [15] = assay: Induction of cell morphological changes in human SMMC7721 cells assessed as appearance of smaller nucleus at 5 uM incubated for 48 hrs by transmission electron microscopy; format: functional, cell-based; summary of the method: as §1
CNE [16] = assay: Induction of cell vacuole formation in human CNE1 cells at 5 uM incubated for 24 hrs by phase contrast microscopy; format: functional, cell-based
SMMC-7721 [17] = assay: Induction of cell morphological changes in human SMMC7721 cells assessed as vacuole formation in mitochondria at 5 uM incubated for 48 hrs by transmission electron microscopy; format: functional, cell-based; summary of the method: as §1
SMMC-7721 [18] = assay: Effect on cleaved caspase 3 level in human SMMC7721 cells at antiproliferative IC60 incubated for 12 to 48 hrs by Western blot analysis; format: functional, cell-based
Summary of the method: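 SMMC-7721 cells were treated 12, 24 and 48 h, with cisplatin as apoptosis positive control. Extracts were immunoblotted for procaspase-3 and cleaved caspase-3, with β-actin as loading control.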

SMMC-7721 [19] = assay: Induction of cell morphological changes in human SMMC7721 cells assessed as autophagosome formation at 5 uM incubated for 48 hrs by transmission electron microscopy; format: functional, cell-based; summary of the method: as §1
SMMC-7721 [20] = assay: Decrease in p62 expression level in human SMMC7721 cells by Western blot analysis; format: functional, cell-based
SMMC-7721 [21] = assay: Induction of cell morphological changes in human SMMC7721 cells assessed as appearance of large vacuoles in cytoplasm at 5 uM incubated for 48 hrs by transmission electron microscopy; format: functional, cell-based; summary of the method: as §1
SMMC-7721 [22] = assay: Induction of endoplasmic reticulum stress in human SMMC7721 cells assessed as increase in GRP78 expression at 3 uM by Western blot analysis; format: functional, cell-based; conditions: TDE = time-dependent effect
SMMC-7721 [23] = assay: Induction of cell cycle arrest in human SMMC7721 cells at 3 to 10 uM incubated for 48 hrs by propidium iodide staining based flow cytometry; format: functional
SMMC-7721 [24] = assay: Induction of mitochondrial swelling, vacuoles and ridges disappearance and loss of mitochondrial and golgi apparatus structural integrity in human SMMC7721 cells at 5 uM incubated for 48 hrs by transmission electron microscopy; format: functional, cell-based; summary of the method: as §1
SMMC-7721 [25] = assay: Induction of cell morphological changes in human SMMC7721 cells assessed as cell shrinkage at 3 to 10 uM incubated for 48 hrs by HE staining based light microscopy; format: functional; summary of the method: as §2
CNE-2 [26] = assay: Antiproliferative activity against human CNE2 cells assessed as reduction in cell viability incubated for 48 hrs by CCK-8 assay; format: functional, cell-based
SMMC-7721 [27] = assay: Induction of cytoplasmic vacuolation in human SMMC7721 cells assessed as increase in number of vacuoles formation with shrinked volume of vacuoles at 3 to 10 uM incubated for 48 hrs by inverted phase contrast microscopy; format: functional, cell-based
SMMC-7721 [28] = assay: Induction of endoplasmic reticulum vacuolation in human SMMC7721 cells assessed as nuclei shrank and appearance of vacuoles surrounded by positive ER-specific markers at 3 to 5 uM incubated for 48 hrs by ER-tracker red and Hoechst 33342 staining based laser scanning confocal microscopy; format: functional, cell-based
SMMC-7721 [29] = assay: Induction of apoptosis in human SMMC7721 cells assessed as viable cells with normal cell membrane at 10 uM incubated for 48 hrs by Annexin V-FITC and propidium iodide staining based flow cytometry; format: functional
Summary of the method: (§3)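 After 48 h treatment, SMMC-7721 cells were collected, stained with annexin V-FITC plus PI, and analysed by flow cytometry for PS externalization/apoptotic fraction.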

SMMC-7721 [30] = assay: Induction of cell morphological changes in human SMMC7721 cells assessed as cytoplasmic loss at 3 to 10 uM incubated for 48 hrs by H and E staining based light microscopy; format: functional; summary of the method: as §2
SMMC-7721 [31] = assay: Induction of apoptosis with PS translocation in human SMMC7721 cells at 3 to 10 uM incubated for 48 hrs by Annexin V-FITC and propidium iodide staining based flow cytometry; format: functional, cell-based; summary of the method: as §3
SMMC-7721 [32] = assay: Induction of paraptosis in human SMMC7721 cells assessed as increase in LC3-II/LC3-I expression ratio by Western blot analysis; format: functional, cell-based
HepG2 [33] = assay: Induction of cell vacuole formation in human HepG2 cells at 3 to 5 uM incubated for 48 hrs by phase contrast microscopy; format: functional, cell-based
CNE-2 [34] = assay: Induction of cell vacuole formation in human CNE2 cells at 3 to 5 uM incubated for 48 hrs by phase contrast microscopy; format: functional, cell-based
SMMC-7721 [35] = assay: Induction of paraptosis in human SMMC7721 cells assessed as increase in GRP78 expression by Western blot analysis; format: functional, cell-based
SMMC-7721 [36] = assay: Induction of cell vacuole formation in human SMMC7721cells at 5 uM incubated for 24 hrs by phase contrast microscopy; format: functional, cell-based
SMMC-7721 [37] = assay: Inhibition of autophagosome formation in human SMMC7721 cells assessed as increase in p62 level at 3 uM incubated for 12 to 48 hrs by Western blot analysis; format: functional, cell-based
CNE [38] = assay: Induction of cell vacuole formation in human CNE1 cells at 3 to 5 uM incubated for 48 hrs by phase contrast microscopy; format: functional, cell-based
SMMC-7721 [39] = assay: Induction of cell morphological changes in human SMMC7721 cells assessed as appearance of small vacuoles in cytoplasm at 5 uM incubated for 48 hrs by transmission electron microscopy; format: functional, cell-based; summary of the method: as §1
HepG2 [40] = assay: Antiproliferative activity against human HepG2 cells assessed as reduction in cell viability incubated for 48 hrs by CCK-8 assay; format: functional, cell-based
HepG2 [41] = assay: Antiproliferative activity against human HepG2 cells assessed as reduction in cell viability incubated for 48 hrs by MTT assay; format: functional, cell-based
CNE-2 [42] = assay: Antiproliferative activity against human CNE2 cells assessed as reduction in cell viability incubated for 48 hrs by MTT assay; format: functional, cell-based
CNE [43] = assay: Antiproliferative activity against human CNE1 cells assessed as reduction in cell viability incubated for 48 hrs by MTT assay; format: functional, cell-based
SMMC-7721 [44] = assay: Antiproliferative activity against human SMMC7721 assessed as reduction in cell viability incubated for 48 hrs by MTT assay; format: functional, cell-based

SMILES: O=C(NCCO)c1cc(OCc2ccccc2)c2c(c1)C(=O)c1cccc(OCc3ccccc3)c1C2=O
- Activity (SMMC-7721 [1]): Active
- Activity (HepG2 [2]): Active
- inhibition (CNE [3]): Active
- Activity (SMMC-7721 [4]): Active
- Activity (SMMC-7721 [5]): inactive
- IC50 (SMMC-7721 [6]): 1500 nM
- Activity (SMMC-7721 [7]): inactive
- Activity (SMMC-7721 [8]): Active
- Activity (SMMC-7721 [9]): inactive
- Activity (CNE-2 [10]): Active
- Activity (SMMC-7721 [11]): Active
- inhibition (SMMC-7721 [12]): Dose-dependent effect
- Activity (SMMC-7721 [13]): Active
- Activity (SMMC-7721 [14]): Active
- Activity (SMMC-7721 [15]): Active
- Activity (CNE [16]): Active
- Activity (SMMC-7721 [17]): Active
- Activity (SMMC-7721 [18]): inactive
- Activity (SMMC-7721 [19]): inactive
- inhibition (SMMC-7721 [20]): inactive
- Activity (SMMC-7721 [21]): Active
- Activity (SMMC-7721 [22]): Tde
- Activity (SMMC-7721 [23]): inactive
- Activity (SMMC-7721 [24]): Active
- Activity (SMMC-7721 [25]): Active
- inhibition (CNE-2 [26]): Active
- Activity (SMMC-7721 [27]): Active
- Activity (SMMC-7721 [28]): Active
- Activity (SMMC-7721 [29]): 22.42%
- Activity (SMMC-7721 [30]): Active
- Activity (SMMC-7721 [31]): inactive
- Activity (SMMC-7721 [32]): Active
- Activity (HepG2 [33]): Active
- Activity (CNE-2 [34]): Active
- Activity (SMMC-7721 [35]): Active
- Activity (SMMC-7721 [36]): Active
- inhibition (SMMC-7721 [37]): Active
- Activity (CNE [38]): Active
- Activity (SMMC-7721 [39]): Active
- inhibition (HepG2 [40]): Active

SMILES: O=C1c2cccc(OCc3ccccc3)c2C(=O)c2c(OCc3ccccc3)cc(C(=O)N3CCN(CCO)CC3)cc21
- Activity (HepG2 [2]): Active
- inhibition (HepG2 [41]): Active
- Activity (CNE-2 [10]): Active
- Activity (CNE [16]): Active
- inhibition (CNE-2 [42]): Active
- inhibition (CNE [43]): Active
- inhibition (SMMC-7721 [44]): Active
- Activity (SMMC-7721 [36]): Active
